Source: ChEMBL document CHEMBL4406834, “Phenylthiazoles with nitrogenous side chain: An approach to overcome molecular obesity” (Eur J Med Chem, 2019)
Converted amounts (≈) assume the structure as drawn.

Columns and labels:
Staphylococcus aureus [1] = test: Antibiofilm activity against methicillin resistant Staphylococcus aureus NRS384 USA300 assessed as disruption of preformed biofilm at 4 x MIC incubated for 24 hrs by crystal violet staining based spectrophotometric analysis relative to control; assay type: functional
In short: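 MRSA USA300 overnight culture diluted 1:100 in tryptic soy broth + 1% glucose. Biofilm formed for 24 h at 37 °C. Planktonic cells removed, then compounds added at 256 to 2 µg/mL in TSB for 24 h at 37 °C. Wells washed with PBS, stained with 0.1% crystal violet for 30 min, destained with ethanol, read at OD595. Percent eradication relative to DMSO; unpaired t test.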

Streptococcus pneumoniae = test: Antibacterial activity against methicillin-resistant Streptococcus pneumoniae ATCC 700677 after 18 to 20 hrs by CLSI-based broth microdilution assay; assay type: functional
In short: (§1)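 Broth microdilution per CLSI. Strains grown aerobically overnight on tryptone soy agar at 37 °C, adjusted to 0.5 McFarland, then diluted in cation-adjusted Mueller-Hinton broth to about 5 × 10^5 CFU/mL. Compounds (10 mg/mL DMSO stocks) serially diluted. Incubated aerobically at 37 °C for 18-20 h. MIC is the lowest concentration with no visible growth.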

Listeria monocytogenes = test: Antibacterial activity against Listeria monocytogenes ATCC 19111 after 18 to 20 hrs by CLSI-based broth microdilution assay; assay type: functional
Enterococcus faecalis = test: Antibacterial activity against vancomycin-resistant Enterococcus faecalis ATCC 51299 after 18 to 20 hrs by CLSI-based broth microdilution assay; assay type: functional; in short: as §1
Staphylococcus aureus [2] = test: Bactericidal activity against methicilline-resistant Staphylococcus aureus NRS386 USA700 incubated for 18 to 20 hrs followed by replating on tryptic soy agar plate and further incubated for 18 to 24 hrs by CLSI-based broth microdilution assay; assay type: functional
In short: (§2)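 MBC: after the broth microdilution MIC (CAMHB, ~5 × 10^5 CFU/mL, 37 °C, 18-20 h), 4 µL from wells without growth plated onto tryptic soy agar. Plates incubated 37 °C for 18-20 h. MBC is the lowest concentration giving 99.9% reduction in growth.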

Staphylococcus aureus [3] = test: Bactericidal activity against methicilline-resistant Staphylococcus aureus NRS123 USA400 incubated for 18 to 20 hrs followed by replating on tryptic soy agar plate and further incubated for 18 to 24 hrs by CLSI-based broth microdilution assay; assay type: functional; in short: as §2
Staphylococcus aureus [4] = test: Bactericidal activity against methicilline-sensitive Staphylococcus aureus NRS-107 incubated for 18 to 20 hrs followed by replating on tryptic soy agar plate and further incubated for 18 to 24 hrs by CLSI-based broth microdilution assay; assay type: functional; in short: as §2
Staphylococcus aureus [5] = test: Bactericidal activity against Staphylococcus aureus ATCC BAA42 incubated for 18 to 20 hrs followed by replating on tryptic soy agar plate and further incubated for 18 to 24 hrs by CLSI-based broth microdilution assay; assay type: functional; in short: as §2
Staphylococcus aureus [6] = test: Antibacterial activity against methicilline-resistant Staphylococcus aureus NRS386 USA700 after 18 to 20 hrs by CLSI-based broth microdilution assay; assay type: functional; in short: as §1
Staphylococcus aureus [7] = test: Antibacterial activity against methicilline-resistant Staphylococcus aureus NRS123 USA400 after 18 to 20 hrs by CLSI-based broth microdilution assay; assay type: functional; in short: as §1
HaCaT [8] = test: Cytotoxicity against human HaCaT cells up to 32 ug/ml after 2 hrs by MTS assay; assay type: cell-based
Caco-2 [9] = test: Cytotoxicity against human Caco2 cells up to 32 ug/ml after 2 hrs by MTS assay; assay type: cell-based; conditions: caco-2, 2 h
Escherichia coli [10] = test: Antibacterial activity against Escherichia coli ATCC 25922; assay type: functional
Escherichia coli [11] = test: Bactericidal activity against Escherichia coli BW25113; assay type: functional
Klebsiella pneumoniae = test: Bactericidal activity against Klebsiella pneumoniae BAA-1706; assay type: functional
Pseudomonas aeruginosa = test: Bactericidal activity against Pseudomonas aeruginosa ATCC 15442; assay type: functional
Staphylococcus aureus [12] = test: (§3) Antibacterial activity against intracellular methicillin resistant Staphylococcus aureus USA400 infected in mouse J774 cells assessed as reduction in intracellular bacterial cells at 2 times MIC concentration incubated for 24 hrs followed by re-plating on TSA plate for 18 to 22 hrs by serial dilution method relative to control; assay type: functional
In short: (§4)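 J774 murine macrophages in DMEM + 10% FBS, 37 °C, 5% CO2, infected with MRSA USA400 at MOI ~10:1 for 1 h. Washed with gentamicin 100 µg/mL to kill extracellular bacteria. […] Cells lysed with 0.1% Triton-X, serially diluted in PBS, plated on TSA for 18-22 h, CFU counted. One-way ANOVA with Dunnett's test.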

Staphylococcus aureus [13] = test: as §3, with “assessed as log10 reduction in” for “assessed as reduction in”, “dilution method” for “dilution method relative to control”; assay type: functional; in short: as §4
[14] = Cmax in Sprague-Dawley rat at 50 mg/kg, po administered via gavage measured after 90 mins by LC-MS/MS analysis; assay type: ADME, organism-based; parameters: dose 50 mg/kg, route oral; conditions: in vivo
In short: (§5)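 Three male naïve Sprague-Dawley rats received a single oral gavage dose of 50 mg/kg in 2% ethanol/48% PEG 400/50% water. Blood was collected into EDTA-K2 tubes over 12 h after dosing. Plasma was protein-precipitated with acetonitrile and compound concentration quantified by LC/MS/MS.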

[15] = Tmax in Sprague-Dawley rat at 50 mg/kg, po administered via gavage measured over 12 hrs by LC-MS/MS analysis; assay type: ADME, organism-based; conditions: in vivo; in short: as §5
[16] = Clearance in Sprague-Dawley rat at 50 mg/kg, po administered via gavage after 12 hrs by LC-MS/MS analysis; assay type: ADME, organism-based; conditions: in vivo; in short: as §5
[17] = Volume of drug distribution in Sprague-Dawley rat at 50 mg/kg, po administered via gavage measured over 12 hrs by LC-MS/MS analysis; assay type: ADME, organism-based; conditions: in vivo; in short: as §5
[18] = Half life in Sprague-Dawley rat at 50 mg/kg, po administered via gavage measured over 12 hrs by LC-MS/MS analysis; assay type: ADME, organism-based; conditions: in vivo; in short: as §5
HaCaT [19] = test: Cytotoxicity against human HaCaT cells up to 64 ug/ml after 2 hrs by MTS assay; assay type: cell-based
Caco-2 [20] = test: Cytotoxicity against human Caco2 cells up to 64 ug/ml after 2 hrs by MTS assay; assay type: cell-based; conditions: caco-2, 2 h
J774 = test: Cytotoxicity against mouse J774 cells after 24 hrs by MTS assay; assay type: cell-based; conditions: j774, 24 h
In short: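 J774 murine macrophages were incubated with compound for 24 h, then given MTS reagent for 4 h. Absorbance was read at OD490.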

SMILES | inhibition (INH) (Staphylococcus aureus [1]) [%] | MIC (Streptococcus pneumoniae) [µg/mL] | MIC (Listeria monocytogenes) [µg/mL] | MIC (Enterococcus faecalis) [µg/mL] | MBC (Staphylococcus aureus [2]) [µg/mL] | MBC (Staphylococcus aureus [3]) [µg/mL] | MBC (Staphylococcus aureus [4]) [µg/mL] | MBC (Staphylococcus aureus [5]) [µg/mL] | MIC (Staphylococcus aureus [6]) [µg/mL] | MIC (Staphylococcus aureus [7]) [µg/mL] | MIC (Escherichia coli [10]) [µg/mL] | MBC (Escherichia coli [11]) [µg/mL] | MBC (Klebsiella pneumoniae) [µg/mL] | MBC (Pseudomonas aeruginosa) [µg/mL] | other results
C/C(=N\NC(=N)N)c1sc(-c2ccc(N3CCCC(C)C3)cc2)nc1C (stereo not given) | 50 | 8 (≈ 21.6 µM) | 2 (≈ 5.4 µM) | 8 (≈ 21.6 µM) | 8 (≈ 21.6 µM) | 16 (≈ 43.2 µM) | 16 (≈ 43.2 µM) | 16 (≈ 43.2 µM) | 8 (≈ 21.6 µM) | 8 (≈ 21.6 µM) | 16 (≈ 43.2 µM) | 32 (≈ 86.4 µM) | 32 (≈ 86.4 µM) | > 64 | Activity (HaCaT [8]): Non-Toxic; Activity (Caco-2 [9]): Non-Toxic
C/C(=N\NC(=N)N)c1sc(-c2ccc(N3CCCCC3)cc2)nc1C | 72 | 8 (≈ 22.4 µM) | 8 (≈ 22.4 µM) | 16 (≈ 44.9 µM) | 16 (≈ 44.9 µM) | 16 (≈ 44.9 µM) | 8 (≈ 22.4 µM) | 16 (≈ 44.9 µM) | 4 (≈ 11.2 µM) | 8 (≈ 22.4 µM) | 64 (≈ 180 µM) | 64 (≈ 180 µM) | 64 (≈ 180 µM) | > 64 | inhibition (INH) (Staphylococcus aureus [12]): 93.2%; Activity (Staphylococcus aureus [13]): 1.18 log10CFU/ml; Cmax [14]: 9700 to 10000 ng/mL; Tmax [15]: 1.3 h; CL/F [16]: 12.7 mL/min; Vd [17]: 4.42 L; half-life [18]: 240 min; Activity (HaCaT [19]): Non-Toxic; Activity (Caco-2 [20]): Non-Toxic; Activity (J774): Non-Toxic
